# Measured values as given in ChEMBL document CHEMBL1821706, “Unprecedented citrinin trimer tricitinol B functions as a novel topoisomerase IIα inhibitor” (J Med Chem, 2011).
# Calls of active or inactive are those of the source. The rule behind the calls is not given here.
# Tests used:
# HL-60 [1] = experiment: Induction of apoptosis in human HL60 cells assessed as increase in cleaved PARP levels after 24 hrs by Western blotting; assay type: functional, cell-based
# Outline: (§1)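 Cells (2×10^5/mL) were exposed to 2.5–10 μM for 24 h, then whole-cell lysates were made. Pro-/cleaved caspase-3, caspase-8, pro-/cleaved caspase-9, PARP (116 kDa full length, 85 kDa fragment) and Bid were probed by Western blot with ECL detection.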
# HL-60 [2] = experiment: Induction of apoptosis in human HL60 cells assessed as DNA ladder formation at 2.5 to 10 uM using Annexin-V/PI double-staining by flow cytometric analysis; assay type: functional, cell-based; conditions: TDE = time-dependent effect
# Outline: (§2)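 HL60 cells were treated with 2.5, 5.0, 7.5 or 10.0 μM for 24 h for DNA ladder analysis, representative of three experiments. Apoptotic fractions were measured after 2.5–10 μM for 24 h, or 10 μM over a time course, by Annexin/PI staining and flow cytometry (early plus late apoptotic cells), as mean ± SD of three experiments.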
# HCT-116 [3] = experiment: Induction of apoptosis in human HCT116 cells assessed as activation of caspase 9 at 2.5 to 10 uM after 24 hrs by Western blotting; assay type: functional, cell-based; outline: as §1
# HMEC [4] = experiment: Selectivity ratio of IC50 for human HMEC cells to IC50 for PC3 cells
# HMEC [5] = experiment: Selectivity ratio of IC50 for human HMEC cells to IC50 for MKN45 cells
# HL-60 [6] = experiment: Induction of apoptosis in human HL60 cells assessed as Bid cleavage at 2.5 to 10 uM after 24 hrs by Western blotting; assay type: functional, cell-based; outline: as §1
# A-431 = experiment: Cytotoxicity against human A431 cells after 72 hrs by SRB assay; assay type: functional, cell-based; conditions: A-431, 72 h, pooled result: one value given for 15 cell lines, strains, targets or settings
# Outline: (§3)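 Adherent human tumour lines were seeded and exposed in triplicate to graded compound concentrations at 37 °C for 72 h. Growth was read by sulforhodamine B staining. IC50 (50% growth inhibition) was obtained by the Logit method from at least three independent experiments and reported as mean ± SD.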
# [7] = target: DNA topoisomerase 2-alpha (Homo sapiens) (UniProt P11388); experiment: Inhibition of human topoisomerase 2alpha-mediated poststrand-passage DNA religation after 6 mins by agarose gel electrophoresis
# DNA topoisomerase 2-alpha (Homo sapiens), sequence (P11388 whole entry): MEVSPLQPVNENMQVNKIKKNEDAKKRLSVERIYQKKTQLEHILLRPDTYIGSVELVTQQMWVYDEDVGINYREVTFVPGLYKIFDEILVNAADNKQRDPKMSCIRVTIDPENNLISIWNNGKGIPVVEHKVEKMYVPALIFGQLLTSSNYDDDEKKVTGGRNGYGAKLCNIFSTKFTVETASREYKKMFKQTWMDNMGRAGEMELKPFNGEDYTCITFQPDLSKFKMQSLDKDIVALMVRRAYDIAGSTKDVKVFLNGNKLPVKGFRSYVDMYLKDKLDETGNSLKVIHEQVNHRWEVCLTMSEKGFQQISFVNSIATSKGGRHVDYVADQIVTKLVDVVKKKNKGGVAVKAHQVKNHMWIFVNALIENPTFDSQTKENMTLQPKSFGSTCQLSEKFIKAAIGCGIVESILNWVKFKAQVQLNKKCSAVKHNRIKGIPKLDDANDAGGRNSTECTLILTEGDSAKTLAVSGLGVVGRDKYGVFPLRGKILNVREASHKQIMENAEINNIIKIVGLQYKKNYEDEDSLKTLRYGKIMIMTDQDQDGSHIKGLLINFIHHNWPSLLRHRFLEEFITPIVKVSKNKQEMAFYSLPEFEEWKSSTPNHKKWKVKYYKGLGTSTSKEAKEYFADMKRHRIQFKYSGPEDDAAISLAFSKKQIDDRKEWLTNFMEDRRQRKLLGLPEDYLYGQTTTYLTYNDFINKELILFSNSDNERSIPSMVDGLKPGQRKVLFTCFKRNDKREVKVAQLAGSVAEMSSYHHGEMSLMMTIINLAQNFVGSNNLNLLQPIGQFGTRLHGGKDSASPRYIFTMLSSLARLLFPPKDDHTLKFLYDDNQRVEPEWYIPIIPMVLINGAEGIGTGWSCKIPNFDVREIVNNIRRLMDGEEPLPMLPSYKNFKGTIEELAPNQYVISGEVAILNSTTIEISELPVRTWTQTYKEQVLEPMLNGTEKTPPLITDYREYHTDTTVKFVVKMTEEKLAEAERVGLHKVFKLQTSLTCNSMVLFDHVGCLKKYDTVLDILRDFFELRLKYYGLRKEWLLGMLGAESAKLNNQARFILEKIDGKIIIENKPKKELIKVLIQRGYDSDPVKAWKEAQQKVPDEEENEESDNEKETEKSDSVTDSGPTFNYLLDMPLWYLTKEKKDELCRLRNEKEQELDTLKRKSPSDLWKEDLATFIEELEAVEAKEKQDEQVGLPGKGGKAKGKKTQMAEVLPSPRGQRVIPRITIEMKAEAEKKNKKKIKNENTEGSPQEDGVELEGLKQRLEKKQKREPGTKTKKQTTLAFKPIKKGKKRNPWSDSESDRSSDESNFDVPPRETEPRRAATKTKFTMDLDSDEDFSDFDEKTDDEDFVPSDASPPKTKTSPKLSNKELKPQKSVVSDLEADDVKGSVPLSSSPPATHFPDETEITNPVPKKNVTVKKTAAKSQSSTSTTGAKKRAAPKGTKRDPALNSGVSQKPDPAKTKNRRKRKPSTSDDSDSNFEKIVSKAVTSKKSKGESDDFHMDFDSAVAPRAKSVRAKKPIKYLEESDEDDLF
# Outline: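 Topo II (6 units) with 0.25 μg supercoiled pBR322 in cleavage buffer with 1 mM APPNHP and 5 mM MgCl2. Cleavage/religation equilibrium set at 37 °C for 6 min. Compound added just before religation, which was started by a rapid shift from 37 to 55 °C for 5 min. SDS stop, then 1% agarose electrophoresis.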
# KB [8] = experiment: Cytotoxicity against human KB cells after 72 hrs by SRB assay; assay type: functional, cell-based; outline: as §3
# HL-60 [9] = experiment: Induction of DNA damage in human HL60 cells assessed as increased histone H2AX expression at 20 uM agarose gel electrophoresis; assay type: functional, cell-based; conditions: TDE = time-dependent effect
# HMEC [10] = experiment: Selectivity ratio of IC50 for human HMEC cells to IC50 for BxPC3 cells
# HMEC [11] = experiment: Selectivity ratio of IC50 for human HMEC cells to IC50 for HCT116 cells
# [12] = target: DNA topoisomerase 2-alpha (Homo sapiens) (UniProt P11388); experiment: Inhibition of human topoisomerase 2alpha-mediated unwinding of linearized pBR322 assessed as DNA intercalation at 2 to 50 uM
# Outline: (§4)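 Unwinding (intercalation) test: EcoRI-linearized pBR322 (0.1 μg) incubated with compound and 2 units T4 DNA ligase in ligase buffer at 22 °C for 30 min. Stopped at 60 °C for 10 min, compound removed by phenol extraction, ligation products resolved on agarose gel.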
# KB [13] = experiment: Drug resistance index, ratio of IC50 for vincristine-resistant human KB cells to IC50 for human KB cells; assay type: functional
# HCT-116 [14] = experiment: Induction of apoptosis in human HCT116 cells assessed as accumulation at G2/M phase at 5 uM after 24 hrs using PI staining based flow cytometric analysis (reference value: 24.23%)
# HL-60 [15] = experiment: Induction of DNA damage in human HL60 cells assessed as increased histone H2AX expression after 1 hr by agarose gel electrophoresis; assay type: functional, cell-based
# [16] = target: DNA topoisomerase 2-alpha (Homo sapiens) (UniProt P11388); experiment: Inhibition of human topoisomerase 2alpha-mediated prestrand-passage DNA religation after 6 mins by agarose gel electrophoresis
# Outline: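 Topo II (6 units) with 0.25 μg supercoiled pBR322 in cleavage buffer with 5 mM CaCl2; equilibrium at 37 °C for 6 min. Compound added just before religation. Cleavage complex trapped with EDTA, NaCl added to block recleavage, samples put on ice. Religation started with cold MgCl2 (8.5 mM final), stopped with SDS, then 1% agarose electrophoresis.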
# HCT-116 [17] = experiment: Induction of apoptosis in human HCT116 cells assessed as accumulation at S phase at 5 uM after 24 hrs using PI staining based flow cytometric analysis (reference value: 27%)
# HL-60 [18] = experiment: Cytotoxicity against human HL60 cells after 72 hrs by MTT assay; assay type: functional, cell-based; conditions: HL-60, 72 h
# Outline: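 Cells were treated in triplicate with graded concentrations for 72 h at 37 °C and read by MTT. IC50 is the concentration giving 50% growth inhibition, derived by the Logit method from at least three independent experiments and given as mean ± SD.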
# [19] = target: DNA topoisomerase 2-alpha (Homo sapiens) (UniProt P11388); experiment: Inhibition of human topoisomerase 2alpha-mediated unwinding of linearized pBR322 assessed as DNA intercalation at 8 to 200 uM; outline: as §4
# HL-60 [20] = experiment: Induction of apoptosis in human HL60 cells assessed as DNA ladder formation after 24 hrs using Annexin-V/PI double-staining by flow cytometric analysis; assay type: functional, cell-based; outline: as §2
# KB [21] = experiment: Cytotoxicity against vincristine-resistant human KB cells over expressing P-glycoprotein after 72 hrs by SRB assay; assay type: functional, cell-based; outline: as §3
# HCT-116 [22] = experiment: Induction of apoptosis in human HCT116 cells assessed as accumulation at G0/G1 phase at 5 uM after 24 hrs using PI staining based flow cytometric analysis (reference value: 48.77%)
# HL-60 [23] = experiment: Induction of apoptosis in human HL60 cells assessed as DNA ladder formation at 10 uM after 1.5 to 24 hrs using Annexin-V/PI double-staining by flow cytometric analysis; assay type: functional, cell-based; outline: as §2
# HL-60 [24] = experiment: Induction of apoptosis in human HL60 cells assessed as decrease in procaspase 3 expression after 24 hrs by Western blotting; assay type: functional, cell-based; outline: as §1
# [25] = target: DNA topoisomerase 2-alpha (Homo sapiens) (UniProt P11388); experiment: Inhibition of human topoisomerase 2alpha-mediated decatenation of kDNA after 30 mins by agarose gel electrophoresis in presence of ATP
# Outline: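 Decatenation of 0.25 μg kDNA by 0.75 unit topo IIα at 37 °C for 30 min. Stopped with SDS. Run on 1% agarose in TAE at 4 V/cm for 2 h and stained with ethidium bromide.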
# HMEC [26] = experiment: Selectivity ratio of IC50 for human HMEC cells to IC50 for A549 cells
# HCT-116 [27] = experiment: Induction of apoptosis in human HCT116 cells assessed as activation of caspase 8 at 2.5 to 10 uM after 24 hrs by Western blotting; assay type: functional, cell-based; outline: as §1
# HMEC [28] = experiment: Selectivity ratio of IC50 for human HMEC cells to IC50 for Bel7402 cells
# HCT-116 [29] = experiment: Cytotoxicity against human HCT116 cells after 72 hrs by SRB assay; assay type: functional, cell-based; conditions: HCT-116, 72 h; outline: as §3
# MCF7 = experiment: Selectivity ratio of IC50 for human HMEC cells to IC50 for MCF7 cells
structure (smiles),measurement,setting,value
COC1O[C@H](C)[C@@H](C)c2c(C)c3c(c(O)c21)[C@@H]1O[C@H](C)[C@@H](C)c2c(C)c(O)c([C@H]4O[C@H](C)[C@@H](C)c5c(C)c(O)cc(O)c54)c(c21)O3 (stereo partly specified) [TRICITRINOL B],Activity,HL-60 [1],Dose-dependent effect
same,Activity,HL-60 [2],tde
same,Activity,HCT-116 [3],Active
same,Ratio IC50,HMEC [4],2
same,Ratio IC50,HMEC [5],2
same,Activity,HL-60 [6],Active
same,IC50,A-431,4.83 µM
same,inhibition,[7],Dose-dependent effect
same,IC50,KB [8],3.87 µM
same,Activity,HL-60 [9],tde
same,Ratio IC50,HMEC [10],2
same,Ratio IC50,HMEC [11],2
same,inhibition,[12],Active
same,Ratio IC50,KB [13],0.94
same,Activity,HCT-116 [14],42.06%
same,Activity,HL-60 [15],Dose-dependent effect
same,inhibition,[16],Dose-dependent effect
same,Activity,HCT-116 [17],20.42%
same,IC50,HL-60 [18],3.2 µM
same,inhibition,[19],Active
same,Activity,HL-60 [20],Dose-dependent effect
same,IC50,KB [21],4.6 µM
same,Activity,HCT-116 [22],37.52%
same,Activity,HL-60 [23],Active
same,Activity,HL-60 [24],Dose-dependent effect
same,inhibition,[25],Dose-dependent effect
same,Ratio IC50,HMEC [26],2
same,Activity,HCT-116 [27],Active
same,Ratio IC50,HMEC [28],2
same,IC50,HCT-116 [29],4.82 µM
same,Ratio IC50,MCF7,2
